Only some compounds are listed: those with a hit (about 1.8% of all), similar ones and a draw of the others.
ARNT-TACC3 inh: ARNT/TACC3 interaction disruption | Q9Y6A5 | AlphaScreen His-ARNT PAS-B/GST-TACC3 binding, luminescence; TACC3 fragment carries E629A point mutation | inhibition, % at 9.99 µM | 390,000 compounds, 0.66% hits;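 active = mean inhibition of replicates at least 50% and at least half of replicates each reaching 50%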;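 also: 0% = complete ARNT plus TACC3 wells and 100% = ARNT alone without TACC3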
GRK2 aptamer HTS: blocks RNA aptamer binding to human GRK2. inhibition of aptamer binding, % at 10 µM. AID 488847. 330,000 compounds, 0.59% hits. bead flow cytometry, FAM-aptamer displacement from GRK2;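 active = inhibition of aptamer binding above 40%, roughly 3 SD of noise, on plates passing a quality check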;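 also: median bead fluorescence of bound FAM aptamer so fluorescent compounds give negative values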
DDE Tn6 FP inh: disrupts Tn6 cyclic peptide binding to fibrin D-Dimer-E complex; Fibrin DD(E) TRITC-Tn6 fluorescence polarization displacement; inhibition, % at 8.3 µM; 370,000 compounds, 0.21% hits;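 active = inhibition above a per-campaign cutoff: mean of compounds within control limits plus 3 SD, cut at about 15% in these data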;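 also: 0% = median of all compound wells on the plate and 100% = blocking peptide control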
DDE Tn7 FP inh: disrupts Tn7 cyclic peptide binding to fibrin D-Dimer-E complex | 370,000 compounds, 0.13% hits | P02675 | FP displacement of FITC-Tn7 peptide from fibrin DD(E); 0% = median of compound wells per plate | inhibition, % at 8.3 µM;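 active = inhibition above the mean of compounds falling within the control limits plus 3 SD of them, cut at about 14% in these data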;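 also: 0% = plate median of compound wells and 100% = 10 µM Aha-Tn7 peptide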
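Assay system: human fibrin DD(E). Input: DD(E) 2 µM final. Medium: Tris buffer with calcium and detergent, pH 7.8. Compound dosing: single point at 8.3 µM. Timing: 10 min plus 3 h, room temperature. Technique: fluorescence polarization of the labelled Tn7 tracer. Read-out: percent inhibition. Replicates: singlicate testing.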
CAL PDZ FP-1: human CAL PDZ-peptide interaction inhibition; Q9HD26; purified CAL PDZ, TMR-peptide fluorescence polarization, 1 h; inhibition, % at 20 µM; 330,000 compounds, 0.02% hits; AID 504414;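 active = highest replicate inhibition of at least 40%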;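 also: plate controls were DMSO neutral control wells for no effect and unlabeled competitor peptide control wells for full effect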
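Material: tagged CAL PDZ protein CerCALP, purified; buffer or medium: sodium phosphate/NaCl buffer pH 7.4 with TCEP, IgG, Thesit; also added: fluorescent TMR peptide probe; schedule: 1 h incubation at room temperature before polarization reading; technique: fluorescence polarization from S- and P-plane intensities, G-factor corrected; control set: unlabelled peptide and DMSO controls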
CAL PDZ FP-2: CAL PDZ (human) peptide binding inhibition; Q9HD26; purified CAL PDZ, TMR-peptide fluorescence polarization, 1 h; inhibition, % at 24.9 µM; 300,000 compounds, 0.92% hits; AID 602252;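 active = mean inhibition of at least 30% with at least half of replicates also reaching 30%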;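 also: 0% = DMSO neutral control and 100% = excess unlabeled competitor peptide PRC23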
* marks the source's active call; other numbers are inactive results; nt = no result given.

SMILES	ARNT-TACC3 inh	GRK2 aptamer HTS	DDE Tn6 FP inh	DDE Tn7 FP inh	CAL PDZ FP-1	CAL PDZ FP-2
CCc1ccc(NC(=O)CSc2ccc(-c3ccccn3)nn2)cc1	50.7*	0.0	2.6	-5.5	-2.6	-2.6
COc1ccc(CNC(=O)CCS(=O)(=O)c2ccc3c(c2)NC(=O)CS3)cc1	-0.1	0.0	-7.8	-0.2	-1.1	-3.8
O=C(Nc1ccccc1Cl)N1CCN(c2ccc3nnc(-c4ccccc4)n3n2)CC1	1.5	3.0	nt	nt	-4.7	57.0*
CCS(=O)(=O)c1ccc(OC)c(N=Nc2ccc(O)c3ncccc23)c1	34.6	2.0	3.4	-10.6	-1.5	-5.3
O=C(NCCCn1ccnc1)C(=O)NCC1OCCCN1S(=O)(=O)c1ccc(Cl)cc1 (stereo not given)	3.3	0.0	11.2	-6.1	-0.7	-6.2
O=c1cc[nH]c2c1ccc1cccnc12	60.7*	0.0	-0.5	1.7	-0.1	-1.8
CCOc1ccccc1NC(=O)N1CCCC(c2nc(-c3ccc(C)o3)no2)C1 (stereo not given)	2.9	2.0	2.6	-0.3	-1.3	76.0*
COc1ccccc1CNC(=O)C[C@@H]1CC[C@H](NC(C)=O)[C@@H](CO)O1	-2.4	nt	nt	nt	nt	nt
Cc1cc(C(=O)Nc2cccc3c2O[C@@H](CN(C)Cc2ccc(C(F)(F)F)cc2)[C@@H](C)CN([C@@H](C)CO)C3=O)n(C)n1	-7.6	nt	nt	nt	nt	nt
CC(C)CC(=O)c1c[nH]c(C(=O)N2CCN(Cc3ccccc3)CC2)c1	-1.1	0.0	0.7	0.1	-1.5	80.1*
O=C(CCN1CCN(c2ccccc2)CC1)NNC(=S)Nc1ccccc1Cl	-8.0	0.0	-1.3	-4.9	-0.7	41.2*
Cc1nn(CC(=O)Nc2ccccc2)c(=O)c2ccccc12	27.0	3.0	8.0	-1.8	-0.9	7.1
CC(C)NC(=O)NC(=O)COC(=O)c1cccc(OC(F)F)c1	-4.7	2.0	-5.5	-4.4	-0.2	nt
CCOC(=O)c1c(C)c(C(=O)NCc2ccccn2)c(C)n1CC	47.7*	0.0	nt	nt	0.7	nt
O=C(COc1ccc(Br)cc1F)Nc1nnc(C2CC2)s1	-5.3	0.0	-1.3	-3.5	0.3	-4.0
CCN(CC(=O)Nc1c(F)cccc1F)C(=O)Cn1[nH]c(=O)c2ccccc2c1=O	-5.2	0.0	-0.6	3.2	-0.3	77.8*
CC1CCN(c2ccc3c(c2)S(=O)(=O)c2ccccc2C3=O)CC1	-15.3	4.0	-6.1	6.0	-0.5	1.8
COCC(=O)N1[C@@H]2CN(C(=O)Nc3ccccc3F)c3ccccc3[C@@H]2[C@@H]1CO	2.5	nt	nt	nt	nt	nt
COCCN(C(=O)Nc1ccccc1OC)c1nc2ccccc2s1	4.3	2.0	-10.1	4.2	-1.1	-5.2
Cc1nnsc1S(=O)c1ccccc1Cl (stereo not given)	-1.0	2.0	0.7	2.9	nt	-0.6
CCOC(=O)c1ccc2c(c1)C1C=CCC1C(C(=O)O)N2 (stereo not given)	nt	88.0*	nt	nt	nt	nt
O=C(Nc1nc2ccccc2[nH]1)c1cc2ccccc2o1	14.4	0.0	2.0	-3.8	24.8	45.7*
CO[C@H]1CN(C)C(=O)c2cc(NC(=O)Nc3cccc(F)c3)ccc2OC[C@H](C)N(C)C[C@H]1C	-5.0	nt	nt	nt	nt	nt
Cc1ccc(-n2ncc(Cl)c2C(=O)NC2CC2)cc1	2.1	0.0	-2.7	-1.9	-0.8	58.7*
CCCC(=O)Nc1cc(C(F)(F)F)ccc1N1CCOCC1	-2.6	0.0	0.9	0.1	0.5	34.8*
Cc1ccc(-c2cc(C(=O)NC3CCCC3)no2)cc1	-7.3	0.0	-0.9	-7.8	-1.0	nt
O=C(CCl)N1c2ccccc2Oc2ccc3ccccc3c21	-0.6	nt	38.7*	16.1*	1.1	nt
COc1ccc(S(=O)(=O)N2C[C@@H](O)COC[C@H]3O[C@@H](CC(=O)N[C@H]4CCN(Cc5ccccc5)C4)CC[C@@H]32)cc1	1.8	nt	nt	nt	nt	nt
COc1cc(-c2nnc(NC(=O)CS(=O)(=O)c3ccc(F)cc3)o2)cc(OC)c1OC	53.7*	0.0	5.3	3.3	-2.1	-2.2
COc1cc(/C=N/Nc2nncn2/N=C/c2ccc(O)c(OC)c2)ccc1O	50.6*	13.0	6.8	7.7	1.3	1.9
